Test results reported in ChEMBL document CHEMBL3244279, “Synthesis and pharmacological evaluation of a clofibrate-related tricyclic spirolactone, 5-chloro-4',5-dihydrospiro[benzofuran-2(3H),3'(2'H)-furan]-2'-one” (J Med Chem, 1978).
The source made the active and inactive calls. The calls are words filed in the database; no cut-off is given here.

What was measured:
Rattus norvegicus [1] = assay: Modulation of triglyceride level in sucrose-fed Sprague-Dawley rat liver at 0.4 mmol/kg, po bid for 7 days (reference value: 8.29 +/- 2.24 mg/g); type: functional
Rattus norvegicus [2] = assay: Modulation of HMG-CoA reductase activity in sucrose-fed Sprague-Dawley rat liver assessed as mevalonic acid formation using DL-3-hydroxy-3-methylglutaryl-3-14C-CoA as substrate at 0.4 mmol/kg, po bid for 7 days (reference value: 8.27 +/- 1.18 nmol/mg/hr); type: functional
Rattus norvegicus [3] = assay: Modulation of liver to body weight ratio in sucrose-fed Sprague-Dawley rat at 0.4 mmol/kg, po bid for 7 days (reference value: 4.06 +/- 0.25%); type: functional
Rattus norvegicus [4] = assay: Modulation of liver weight in sucrose-fed Sprague-Dawley rat at 0.4 mmol/kg, po bid for 7 days (reference value: 13.16 +/- 0.61 gms); type: functional
Rattus norvegicus [5] = assay: Modulation of liver microsomal protein level in sucrose-fed Sprague-Dawley rat at 0.4 mmol/kg, po bid for 7 days measured per gm of tissue (reference value: 25.0 +/- 2.5 mg); type: functional
Rattus norvegicus [6] = assay: Modulation of ethylmorphine N-demethylase activity in sucrose-fed Sprague-Dawley rat liver microsomes assessed as formaldehyde formation using ethylmorphine as substrate at 0.4 mmol/kg, po bid for 7 days (reference value: 9.36 +/- 0.50 nmol/mg/min); type: functional
Rattus norvegicus [7] = assay: Modulation of cytochrome b5 activity in sucrose-fed Sprague-Dawley rat liver microsomes at 0.4 mmol/kg, po bid for 7 days measured per mg of protein (reference value: 0.213 +/- 0.032 nmol); type: functional
Procedure, shortened: (§1)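 Sucrose-fed male rats dosed orally 0.4 mmol/kg twice daily for 7 days, controls vehicle; livers taken under ether anesthesia, microsomes prepared. Cytochrome P-450 and b5 estimated by the Kinoshita–Horie procedure, per mg microsomal protein. Mean ± SD, n = 5; Student's t test.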

Rattus norvegicus [8] = assay: Modulation of cytochrome-P450 activity in sucrose-fed Sprague-Dawley rat liver microsomes at 0.4 mmol/kg, po bid for 7 days measured per mg of protein (reference value: 0.593 +/- 0.059 nmol); type: functional; procedure, shortened: as §1
Rattus norvegicus [9] = assay: Antilipidemic activity in normal Sprague-Dawley rat assessed as serum cholesterol level at 0.4 mmol/kg, po bid for 7 days (reference value: 59.1 to 81.6 mg/dL); type: functional
Procedure, shortened: (§2)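 Normal male Sprague-Dawley rats dosed orally twice daily, 0.4 mmol/kg […], for 7 days; controls received vehicle. Serum cholesterol and triglycerides measured at end of treatment; two separate experiments. Mean ± SD, n = 5; Student's t test vs control.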

Rattus norvegicus [10] = assay: Antilipidemic activity in normal Sprague-Dawley rat assessed as serum triglyceride level at 0.4 mmol/kg, po bid for 7 days (reference value: 61.2 to 69.1 mg/dL); type: functional; procedure, shortened: as §2
Rattus norvegicus [11] = assay: Modulation of cholesterol level in normal Sprague-Dawley rat liver at 0.4 mmol/kg, po bid for 7 days (reference value: 2.73 to 3.28 mg/g); type: functional
Rattus norvegicus [12] = assay: Modulation of triglyceride level in normal Sprague-Dawley rat liver at 0.4 mmol/kg, po bid for 7 days (reference value: 2.73 to 3.36 mg/g); type: functional
Rattus norvegicus [13] = assay: Modulation of HMG-CoA reductase activity in normal Sprague-Dawley rat liver assessed as mevalonic acid formation using DL-3-hydroxy-3-methylglutaryl-3-14C-CoA as substrate at 0.4 mmol/kg, po bid for 7 days (reference value: 49.1 +/- 6.7 nmol/mg/hr); type: functional
Rattus norvegicus [14] = assay: Modulation of liver to body weight ratio in normal Sprague-Dawley rat at 0.4 mmol/kg, po bid for 7 days (reference value: 4.21 to 4.59%); type: functional
Rattus norvegicus [15] = assay: Modulation of liver weight in normal Sprague-Dawley rat at 0.4 mmol/kg, po bid for 7 days (reference value: 6.73 to 8.71 gms); type: functional
Rattus norvegicus [16] = assay: Modulation of liver microsomal protein level in normal Sprague-Dawley rat at 0.4 mmol/kg, po bid for 7 days measured per gm of tissue (reference value: 25.4 to 29.0 mg); type: functional
[17] = Drug metabolism in Sprague-Dawley rat serum assessed as esterase-mediated hydrolysis at 0.05 M measured after 5 mins; type: ADME, cell-free; details: read-out: Drug metabolism
[18] = Drug metabolism in Ringer bicarbonate buffer assessed as hydrolysis at 0.05 M at pH 7.4 measured after 60 mins; type: physicochemical
Procedure, shortened: (§3)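 Nonenzymatic hydrolysis: 0.1 mL of 0.05 M ethanolic stock added to 6.0 mL Ringer bicarbonate buffer, pH 7.4, 37 °C with shaking. Aliquots at 0–60 min extracted into isooctane–EtOH (95:5) with saturated NaCl; disappearance of parent tracked at 250 nm.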

Rattus norvegicus [19] = assay: Antilipidemic activity in sucrose-fed Sprague-Dawley rat assessed as serum triglyceride level at 0.4 mmol/kg, po bid for 7 days measured on day 0 (reference value: 157.1 +/- 77.8 mg/dL); type: functional
Rattus norvegicus [20] = assay: Antilipidemic activity in 48-hrs starved normal Sprague-Dawley rat model assessed as plasma cholesterol level at 0.124 mmol/kg, po (reference value: 90.1 +/- 8.8 mg/dL); type: functional
Rattus norvegicus [21] = assay: Antilipidemic activity in sucrose-fed Sprague-Dawley rat assessed as serum cholesterol level at 0.4 mmol/kg, po bid for 7 days measured on day 0 (reference value: 69 +/- 9 mg/dL); type: functional
Rattus norvegicus [22] = assay: Antilipidemic activity in 48-hrs starved normal Sprague-Dawley rat model assessed as plasma triglyceride level at 0.124 mmol/kg, po (reference value: 20.9 +/- 11.3 mg/dL); type: functional
Rattus norvegicus [23] = assay: Antilipidemic activity in sucrose-fed Sprague-Dawley rat assessed as serum cholesterol level at 0.4 mmol/kg, po bid for 7 days measured on day 7 (reference value: 92 +/- 22 mg/dL); type: functional
Rattus norvegicus [24] = assay: Antilipidemic activity in sucrose-fed Sprague-Dawley rat assessed as serum triglyceride level at 0.4 mmol/kg, po bid for 7 days measured on day 7 (reference value: 115.6 +/- 19.4 mg/dL); type: functional
Rattus norvegicus [25] = assay: Modulation of cholesterol level in sucrose-fed Sprague-Dawley rat liver at 0.4 mmol/kg, po bid for 7 days (reference value: 2.17 +/- 0.26 mg/g); type: functional
Rattus norvegicus [26] = assay: Antilipidemic activity in Triton WR-1339-induced hyperlipidemic Sprague-Dawley rat model assessed as plasma cholesterol level at 0.124 mmol/kg, po (reference value: 183 +/- 101 mg/dL)
Rattus norvegicus [27] = assay: Antilipidemic activity in Triton WR-1339-induced hyperlipidemic Sprague-Dawley rat model assessed as plasma triglyceride level at 0.124 mmol/kg, po (reference value: 156 +/- 184 mg/dL)
Rattus norvegicus [28] = assay: Antilipidemic activity in 48-hrs starved normal Sprague-Dawley rat model assessed as plasma cholesterol level at 0.124 mmol/kg, po (reference value: 88.7 +/- 6.9 mg/dL); type: functional
Rattus norvegicus [29] = assay: Antilipidemic activity in 48-hrs starved normal Sprague-Dawley rat model assessed as plasma triglyceride level at 0.124 mmol/kg, po (reference value: 20.8 +/- 5.5 mg/dL); type: functional
Rattus norvegicus [30] = assay: Antilipidemic activity in normal Sprague-Dawley rat assessed at 0.4 mmol/kg, po bid for 7 days; type: functional, organism-based
[31] = Drug metabolism in Sprague-Dawley rat serum assessed as esterase-mediated hydrolysis measured after 5 mins; type: ADME, cell-free
Procedure, shortened: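 Pooled serum from ether-anesthetized male Sprague-Dawley rats (300–350 g; aortic blood with EDTA). 0.1 mL of 0.05 M ethanolic stock added to 6.0 mL serum, 37 °C with shaking; samples at 0, 5, 10, 30, 60 min extracted into isooctane–EtOH (95:5) with saturated NaCl; loss of parent read at 250 nm.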

[32] = Drug metabolism in Ringer bicarbonate buffer assessed as hydrolysis at pH 7.4 measured after 60 mins; type: physicochemical; details: read-out: Drug metabolism; procedure, shortened: as §3
Rattus norvegicus [33] = assay: Modulation of cholesterol level in sucrose-fed Sprague-Dawley rat liver at 0.4 mmol/kg, po bid for 7 days (reference value: 1.81 to 2.17 mg/g); type: functional
Rattus norvegicus [34] = assay: Modulation of triglyceride level in sucrose-fed Sprague-Dawley rat liver at 0.4 mmol/kg, po bid for 7 days (reference value: 7.26 to 8.29 mg/g); type: functional
Rattus norvegicus [35] = assay: Modulation of HMG-CoA reductase activity in sucrose-fed Sprague-Dawley rat liver assessed as mevalonic acid formation using DL-3-hydroxy-3-methylglutaryl-3-14C-CoA as substrate at 0.4 mmol/kg, po bid for 7 days (reference value: 8.27 to 8.3 nmol/mg/hr); type: functional
Rattus norvegicus [36] = assay: Modulation of liver to body weight ratio in sucrose-fed Sprague-Dawley rat at 0.4 mmol/kg, po bid for 7 days (reference value: 3.88 to 4.06%); type: functional
Rattus norvegicus [37] = assay: Modulation of liver weight in sucrose-fed Sprague-Dawley rat at 0.4 mmol/kg, po bid for 7 days (reference value: 11.30 to 13.16 gms); type: functional
Rattus norvegicus [38] = assay: Modulation of liver microsomal protein level in sucrose-fed Sprague-Dawley rat at 0.4 mmol/kg, po bid for 7 days measured per gm of tissue (reference value: 25.0 to 27.2 mg); type: functional
Rattus norvegicus [39] = assay: Modulation of ethylmorphine N-demethylase activity in sucrose-fed Sprague-Dawley rat liver microsomes assessed as formaldehyde formation using ethylmorphine as substrate at 0.4 mmol/kg, po bid for 7 days (reference value: 6.40 to 9.36 nmol/mg/min); type: functional
Rattus norvegicus [40] = assay: Modulation of cytochrome b5 activity in sucrose-fed Sprague-Dawley rat liver microsomes at 0.4 mmol/kg, po bid for 7 days measured per mg of protein (reference value: 0.185 to 0.213 nmol); type: functional; procedure, shortened: as §1
Rattus norvegicus [41] = assay: Modulation of cytochrome-P450 activity in sucrose-fed Sprague-Dawley rat liver microsomes at 0.4 mmol/kg, po bid for 7 days measured per mg of protein (reference value: 0.477 to 0.593 nmol); type: functional; procedure, shortened: as §1
Rattus norvegicus [42] = assay: Modulation of NADPH-cytochrome c reductase activity in sucrose-fed Sprague-Dawley rat liver microsomes assessed as cytochrome c reduction at 0.4 mmol/kg, po bid for 7 days (reference value: 202.5 +/- 27.9 nmol/mg/min); type: functional
Rattus norvegicus [43] = assay: Antilipidemic activity in Triton WR-1339-induced hyperlipidemic Sprague-Dawley rat model assessed as plasma cholesterol level at 0.124 mmol/kg, po (reference value: 166 +/- 17.8 mg/dL)
Rattus norvegicus [44] = assay: Antilipidemic activity in Triton WR-1339-induced hyperlipidemic Sprague-Dawley rat model assessed as plasma triglyceride level at 0.124 mmol/kg, po (reference value: 98.5 +/- 16.9 mg/dL)

O=C1OCCC12Cc1cc(Cl)ccc1O2 (stereo not drawn)
Activity (Rattus norvegicus [1]): 10.02 mg/g
Activity (Rattus norvegicus [2]): 7.1 nmol/mg/h
Activity (Rattus norvegicus [3]): 4.18%
Activity (Rattus norvegicus [4]): 13.16 g
Activity (Rattus norvegicus [5]): 27.8 mg
Activity (Rattus norvegicus [6]): 9.8 nmol/mg/min
Activity (Rattus norvegicus [7]): 0.173 nmol
Activity (Rattus norvegicus [8]): 0.55 nmol
Activity (Rattus norvegicus [9]): 58.6 mg/dL
Activity (Rattus norvegicus [10]): 66.5 mg/dL
Activity (Rattus norvegicus [11]): 3.18 mg/g
Activity (Rattus norvegicus [12]): 3.17 mg/g
Activity (Rattus norvegicus [13]): 45 nmol/mg/h
Activity (Rattus norvegicus [14]): 4.5%
Activity (Rattus norvegicus [15]): 7.87 g
Activity (Rattus norvegicus [16]): 27.3 mg
metabolised at 5 min [17]: > 90%
degraded at 1 h [18]: < 20%
Activity (Rattus norvegicus [19]): 142 mg/dL
Activity (Rattus norvegicus [20]): 91.8 mg/dL
Activity (Rattus norvegicus [21]): 67 mg/dL
Activity (Rattus norvegicus [22]): 18.5 mg/dL
Activity (Rattus norvegicus [23]): 103 mg/dL
Activity (Rattus norvegicus [24]): 121.5 mg/dL
Activity (Rattus norvegicus [25]): 2.32 mg/g
Activity (Rattus norvegicus [26]): 131 mg/dL
Activity (Rattus norvegicus [27]): 20.6 mg/dL

CCOC(=O)C(C)(C)Oc1ccc(Cl)cc1 [CLOFIBRATE]
Activity (Rattus norvegicus [28]): 87 mg/dL
Activity (Rattus norvegicus [29]): 24.1 mg/dL
Activity (Rattus norvegicus [30]): Active
metabolised at 5 min [31]: > 90%
degraded at 1 h [32]: < 20%
Activity (Rattus norvegicus [19]): 153 mg/dL
Activity (Rattus norvegicus [21]): 74 mg/dL
Activity (Rattus norvegicus [23]): 36 mg/dL
Activity (Rattus norvegicus [24]): 50.2 mg/dL
Activity (Rattus norvegicus [33]): 1.76 mg/g
Activity (Rattus norvegicus [34]): 3.05 mg/g
Activity (Rattus norvegicus [35]): 2.7 nmol/mg/h
Activity (Rattus norvegicus [36]): 5.01%
Activity (Rattus norvegicus [37]): 14.32 g
Activity (Rattus norvegicus [38]): 29.2 mg
Activity (Rattus norvegicus [39]): 7.91 nmol/mg/min
Activity (Rattus norvegicus [40]): 0.169 nmol
Activity (Rattus norvegicus [41]): 0.806 nmol
Activity (Rattus norvegicus [42]): 308.3 nmol/mg/min
Activity (Rattus norvegicus [43]): 93.2 mg/dL
Activity (Rattus norvegicus [44]): 22.3 mg/dL
